Results reported in ChEMBL document CHEMBL4359864, “The synthesis and in vitro biological evaluation of novel fluorinated tetrahydrobenzo[j]phenanthridine-7,12-diones against Mycobacterium tuberculosis” (Eur J Med Chem, 2019).
pIC50: −log10 of the molar value. Values after ≈ are worked out from the molar mass of the structure shown. Active and inactive are the calls of the source.

Legend:
Pseudomonas aeruginosa = experiment: Antibacterial activity against Pseudomonas aeruginosa ATCC 9027 incubated for 24 hrs by resazurin dye based fluorimetric assay; type: functional, organism-based; details: ATCC 9027, 24 h
Method in brief: (§1)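 Resazurin microtiter assay: compounds from 10 mM DMSO stock, twofold serial dilutions from 64 µM final in growth medium, in triplicate. Inoculum from frozen glycerol stocks. Exposure 24 h, or 7 days for Mtb H37Ra (7H9 + 0.5% glycerol + 10% OADC). Then 0.01% resazurin was added and plates were incubated at 37°C until pink. Fluorescence read at ex 550/em 590 nm; mean of triplicates.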

Enterococcus faecium = experiment: Antibacterial activity against Enterococcus faecium ATCC 19434 incubated for 24 hrs by resazurin dye based fluorimetric assay; type: functional, organism-based; details: ATCC 19434, 24 h; method in brief: as §1
Staphylococcus aureus = experiment: Antibacterial activity against Staphylococcus aureus ATCC 6538 incubated for 24 hrs by resazurin dye based fluorimetric assay; type: functional, organism-based; details: ATCC 6538, 24 h; method in brief: as §1
Streptococcus pneumoniae = experiment: Antibacterial activity against Streptococcus pneumoniae ATCC BAA-334 incubated for 24 hrs by resazurin dye based fluorimetric assay; type: functional, organism-based; details: ATCC BAA-334, 24 h; method in brief: as §1
[1] = test system: Mycobacterium tuberculosis; experiment: Antibacterial activity against Mycobacterium tuberculosis H37Ra ATCC 25177 incubated for 7 days by resazurin dye based fluorimetric assay; type: functional, organism-based; details: H37Ra ATCC 25177, 168 h; method in brief: as §1
[2] = test system: Mycobacterium tuberculosis; experiment: Antimycobacterial activity against Mycobacterium tuberculosis H37Ra lux incubated for 7 days by luminometric assay; type: functional, organism-based; details: 168 h
Method in brief: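 Twofold serial dilutions in 7H9/OADC/glycerol, in triplicate, inoculated with a suspension of 10.000 RLU per mL. After 7 days, n-decanal (1% v/v in ethanol) was added and luminescence read. IC50 and MIC (90% growth reduction) were derived from the mean of triplicates.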

Mycobacterium marinum = experiment: Antimycobacterial activity against Mycobacterium marinum NCTC 2275 by resazurin dye based fluorimetric assay; type: functional, organism-based
Method in brief: (§2)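 Resazurin microtiter method as for the bacterial panel. Mycobacteria grown in 7H9 with 10% OADC and 0.5% glycerol; for BCG, 0.05% Tween 80 replaced the glycerol. Cultures were sonicated and needle-passed to single cells. Incubation at 37°C, or 32°C for M. marinum. Fluorescence read at ex 550/em 590 nm; mean of triplicates.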

[3] = Antimycobacterial activity against Mycobacterium avium subsp. avium ATCC 25291 by resazurin dye based fluorimetric assay; type: functional; method in brief: as §2
CYP450 [4] = target: CYP450 (Homo sapiens, UniProt P04798+P05177+P05181+P08684+P10632+P10635+P11509+P11712+P13584+P20813+P20815+P20853+P24462+P24903+P33260+P33261+P51589+P78329+P98187+Q02928+Q08477+Q16678+Q16696+Q5TCH4+Q6VVX0+Q7Z449+Q8TAV3+Q96SQ9+Q9HB55); experiment: Microsomal stability in human liver microsomes assessed as CYP450-mediated metabolism by measuring compound remaining at 5 uM and measured for 60 mins in presence of NADPH by UPLC-MS/MS analysis (reference value: 100%); type: ADME; details: read-out: Stability
Method in brief: (§3)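 Compound at 5 µM with 0.5 mg/mL liver microsomes in PBS. Phase I was started with 1 mM NADPH; phase II used 2 mM UDPGA. Diclofenac served as reference. Samples taken at 0, 15, 30 and 60 min were quenched in ice-cold acetonitrile, centrifuged at 4°C and analysed by LC-MS. Mean of at least two replicates ± SD.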

UGT [5] = target: T1, UGT (Homo sapiens, UniProt O60656+O75310+O75795+P06133+P0DTE4+P0DTE5+P16662+P19224+P22309+P22310+P35503+P35504+P36537+P54855+Q6UWM9+Q9BY64+Q9HAW7+Q9HAW8+Q9HAW9); experiment: Microsomal stability in human liver microsomes assessed as UGT-mediated metabolism by measuring compound remaining at 5 uM and measured for 15 mins in presence of UDPGA by UPLC-MS/MS analysis (reference value: 100%); type: ADME; details: read-out: Stability; method in brief: as §3
UGT [6] = target: T1, UGT; experiment: Microsomal stability in human liver microsomes assessed as UGT-mediated metabolism by measuring compound remaining at 5 uM and measured for 30 mins in presence of UDPGA by UPLC-MS/MS analysis (reference value: 100%); type: ADME; details: read-out: Stability; method in brief: as §3
UGT [7] = target: T1, UGT; experiment: Microsomal stability in human liver microsomes assessed as UGT-mediated metabolism by measuring compound remaining at 5 uM and measured for 60 mins in presence of UDPGA by UPLC-MS/MS analysis (reference value: 100%); type: ADME; details: read-out: Stability; method in brief: as §3
CYP450 [8] = experiment: Microsomal stability in mouse liver microsomes assessed as CYP450-mediated metabolism by measuring compound remaining at 5 uM and measured for 15 mins in presence of NADPH by UPLC-MS/MS analysis (reference value: 100%); type: ADME; details: read-out: Stability; method in brief: as §3
CYP450 [9] = experiment: Microsomal stability in mouse liver microsomes assessed as CYP450-mediated metabolism by measuring compound remaining at 5 uM and measured for 60 mins in presence of NADPH by UPLC-MS/MS analysis (reference value: 100%); type: ADME; details: read-out: Stability; method in brief: as §3
UGT [10] = experiment: Microsomal stability in mouse liver microsomes assessed as UGT-mediated metabolism by measuring compound remaining at 5 uM and measured for 15 mins in presence of UDPGA by UPLC-MS/MS analysis (reference value: 100%); type: ADME; details: read-out: Stability; method in brief: as §3
UGT [11] = experiment: Microsomal stability in mouse liver microsomes assessed as UGT-mediated metabolism by measuring compound remaining at 5 uM and measured for 60 mins in presence of UDPGA by UPLC-MS/MS analysis (reference value: 100%); type: ADME; details: read-out: Stability; method in brief: as §3
[12] = test system: Mycobacterium tuberculosis; experiment: Antimycobacterial activity against Mycobacterium tuberculosis H37Ra lux infected in mouse J774A.1 cells assessed as reduction in intracellular mycobacterial replication at 1.5 uM incubated for 24 to 72 hrs by luminometric assay relative to control; type: functional; set-up: scale not given: the % may be the effect or the level left
Method in brief: (§4)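 J774A.1 cells were infected at MOI 10 for 2 h at 37°C. Extracellular bacteria were killed with 100 µg/mL gentamicin for 1 h, then cells were washed and treated. At 24, 48 and 72 h, cells were lysed with 1% Triton X-100 and n-decanal was added to the lysate. Luminescence (RLU) reported as mean of triplicates ± SD.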

[13] = test system: Mycobacterium tuberculosis; experiment: Antimycobacterial activity against Mycobacterium tuberculosis H37Ra lux infected in mouse J774A.1 cells assessed as reduction in intracellular mycobacterial replication at 5.0 uM incubated for 24 to 72 hrs by luminometric assay relative to control; type: functional; set-up: scale not given: the % may be the effect or the level left; method in brief: as §4
[14] = test system: Mycobacterium tuberculosis; experiment: Antimycobacterial activity against Mycobacterium tuberculosis H37Ra lux infected in mouse J774A.1 cells assessed as reduction in intracellular mycobacterial replication at 10.0 uM incubated for 24 to 72 hrs by luminometric assay relative to control; type: functional; set-up: scale not given: the % may be the effect or the level left; method in brief: as §4
[15] = Genotoxicity in Salmonella typhimurium TA104 harboring with RecN2-4 assessed as S/N ratio at 1 to 100 uM measured for 4 hrs with 5 mins interval by luminescence based assay; type: toxicity; details: salmonella enterica subsp. enterica serovar typhimurium
Method in brief: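 VITOTOX test. Genox (recN2-4) and Cytox (pr1) S. typhimurium TA104 strains were diluted 250-fold and grown in 869 medium for 16 h at 36°C with shaking, then diluted 10-fold and grown 1 h more. Compounds tested at 1, 10 and 100 µM, with or without rat liver S9-mix. Luminescence read for 4 h at 5-min intervals. S/N thresholds: Genox >1.5 genotoxic; Cytox <0.8 toxic, >1.5 luminescence artefact.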

Row | SMILES | pIC50 (Pseudomonas aeruginosa) | pIC50 (Enterococcus faecium) | pIC50 (Staphylococcus aureus) | pIC50 (Streptococcus pneumoniae) | pIC50 [1] | pIC50 [2] | MIC90 [2] | pIC50 (Mycobacterium marinum) | pIC50 [3] | remaining at 1 h, 5 µM (CYP450 [4]) | remaining at 0.25 h, 5 µM (UGT [5]) | remaining at 0.5 h, 5 µM (UGT [6]) | remaining at 1 h, 5 µM (UGT [7]) | remaining at 0.25 h, 5 µM (CYP450 [8]) | remaining at 1 h, 5 µM (CYP450 [9]) | remaining at 0.25 h, 5 µM (UGT [10]) | remaining at 1 h, 5 µM (UGT [11]) | Activity [12] | Activity [13] | Activity [14] | other results
1 | O=C1C2=C(C(=O)c3c1cnc1ccccc31)C1CCC2C1 (configuration not stated) | < 4.19 | 4.19 to 4.49 | 4.19 to 4.49 | 4.19 to 4.49 | 5.70 to 6.00 | 5.89 | 6.33 µM (≈ 1.74 µg/mL) | 5.11 | 6.92 | 100% | 83% | 76% | 68% | 100% | 94% | 69% | 78% | 20.68% | 58.94% | 84.14% | Ratio [15]: <= 1.5
2 | O=C1C2=C(C(=O)c3c1cnc1c(F)cccc31)C1CCC2C1 (configuration not stated) | < 4.19 | < 4.19 | < 4.49 | 4.19 to 4.49 | 5.70 to 6.00 | 5.81 | 4.43 µM (≈ 1.3 µg/mL) | 5.48 | 7.00 | 100% | 78% | 71% | 65% | 100% | 100% | 77% | 61% | inactive | inactive | inactive | Ratio [15]: <= 1.5
